{"source": "the RNAGym collection of RNA variant scans (doi:10.1126/science.aae0568)", "parents": {"B1": {"name": "tRNA (parent)", "chain": "GUUCCGUUGGCGUAAUGGUAACGCGUCUCCCUCCUAAGGAGAAGACUGCGGGUUCGAGUCCCGUACGGAACG"}}, "note": "Fewer inactive variants are shown than the library holds."}
{"variants_of": "B1", "assay": "yeast fitness relative to wild type (ratio to wild type); higher = fitter; tRNA-Arg(CCU), competitive growth, 37 C, YPD", "procedure,_shortened": "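Changes in genotype frequencies gave Darwinian fitness relative to wild type. Frequencies were read by 100-nucleotide paired-end sequencing of gene amplicons before and after pooled Saccharomyces cerevisiae strains, carrying tRNA-Arg(CCU) gene variants at the native locus, were competed in YPD at 37°C for 24 hours in six replicates. A genotype was kept only with ≥ 100 starting reads, and estimates < 0.5 were set to 0.5.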"}
{"variant": "GUACACUUGGUGUAGAGGUAACGCGGCUCCCUCCUAAGGAGAAGACUGCGGGUUCGAGUGUCGUACGGAACG", "note": "[U3A C5A G6C C11U A15G U16A U26G C60G C61U]", "yeast fitness": "≤ 0.5"}
{"variant": "GUACCGUUGGCGUAAUGGUAACGCGUAUCCCUCCUAAGGAGAAGACUGCGGGUUCGAGUCCCGUACGGUACG", "note": "[U3A C27A A69U]", "yeast fitness": 0.627}
{"variant": "GUACGGUUGGCGUAAUGGUAACGCGUCUGCCUCCUCAGGAGAAGACUGCGGGGUCGAGUCCCGUACGGAACG", "note": "[U3A C5G C29G A36C U53G]", "yeast fitness": "≤ 0.5"}
{"variant": "GUACCGUUGGCGUAAUGGUAACGCGUGUCCUUUCUAAGGAGCAGACUGCGGGUUCGAGUCCCGUAUGGACCG", "note": "[U3A C27G C31U C33U A42C C66U A70C]", "yeast fitness": "≤ 0.5"}
{"variant": "GUACCGUUGGCGUAAUGGUAACGCGUUUCCCUCCUAAGGAGAAGACUGCGGGUUCGAGUCCCGUACGGAACG", "note": "[U3A C27U]", "yeast fitness": 0.853}
{"variant": "GUACCGUUGGCGUAAUGGUAACGGGUCUCCCUCCUAAGGAGAAGACUGCGGGUUCGAGUGCCGUACGGAACG", "note": "[U3A C24G C60G]", "yeast fitness": 0.645}
{"variant": "GUACCGUUGGGGUAAUGGUAACGCGUCUCCCUCCUAAGGACAAGACUGCGGGUUCGACUCCCGUACGGAACG", "note": "[U3A C11G G41C G58C]", "yeast fitness": 0.733}
{"variant": "GUACCGUUGGCGUAAUGGUAAUGCGUCUCCCUCCUAAGAAGAAGACUGCGGGUUCGAGUCCCGUACGGAACG", "note": "[U3A C22U G39A]", "yeast fitness": "≤ 0.5"}
{"variant": "GUACCGUUGGCGUAAUGGUAACGGGUCUACCUCCUAAGGAGAAGACUGCCGGUUCGCGUCCCGUAUGGAACG", "note": "[U3A C24G C29A G50C A57C C66U]", "yeast fitness": "≤ 0.5"}
{"variant": "GUAUCGAUGGCGUAAUGGUAACGUGUCUCCCUCCUAAGGAGAAGACUGCGGGUUCGAGUCAGGUGCGGAACG", "note": "[U3A C4U U7A C24U C61A C62G A65G]", "yeast fitness": "≤ 0.5"}
{"variant": "GUACCGUUGGCGUAAUGGUAACGCGUGUCCCUCCUAAGGAGACGACUGCGGGUUCGAGUCCCGUACGGAACG", "note": "[U3A C27G A43C]", "yeast fitness": "≤ 0.5"}
{"variant": "GUACCGUUGGCGUAAUGGUAACGCGUGUCCUUUCUAAGGAGCAGACUGCGGGUUCGAGUCCCGUACGGAUCG", "note": "[U3A C27G C31U C33U A42C A70U]", "yeast fitness": "≤ 0.5"}
{"variant": "GUACCGUUGGCGUAAUGGUAACGCGUCUCGCUCCUAAGGAGAAGACUGCGGGUUCGAGUCCCGUAGGGAACG", "note": "[U3A C30G C66G]", "yeast fitness": "≤ 0.5"}
{"variant": "GUACCGUUGGGGUCAUGGUAACGGGUCUCCCUCCUAAGGAGAAGACUGCGGGUUCGAGUCCUGUGCGGAACG", "note": "[U3A C11G A14C C24G C62U A65G]", "yeast fitness": 0.595}
{"variant": "GUACUGUUGGCGUGAUGGUAACGCGUCUCCCUCGUAAGGAGACGACUGCGGGUUCGAGUCCCGUACGGAACG", "note": "[U3A C5U A14G C34G A43C]", "yeast fitness": "≤ 0.5"}
{"variant": "GUACCGUUGGAGUAAUGGUAACGCGUCUCCCUCCUAAGGAGAAGACUGCGGGUUCGAGUCCCGUACGGCACG", "note": "[U3A C11A A69C]", "yeast fitness": "≤ 0.5"}
{"variant": "GUACAGUUGGCGUAAUGGUAACGCGUCUCCCUCCUAAGGAGAAGCCUGCCGGUUCGAGUCCCGUACGGAACG", "note": "[U3A C5A A45C G50C]", "yeast fitness": "≤ 0.5"}
{"variant": "GUACCGUUGGCGUAAUGGUAACGAGUCUCCCUCUUAAGGAGAAGACUGCGGGUGCGAGUCCCGUACGGAACG", "note": "[U3A C24A C34U U54G]", "yeast fitness": "≤ 0.5"}
{"variant": "GUACCGUUGGCGUAAUGGUAACGAGUCUCUCUCCUAAGGAGAAGACUGCGGGUUCGAGUCCUGUACGGAACG", "note": "[U3A C24A C30U C62U]", "yeast fitness": "≤ 0.5"}
{"variant": "GUAUCGAUGGCGUAAUGGUAACGUGUCUCCCUCCUAAGGAGAAGACUGCGGGUUCGAGUCCCGUACGGAUCG", "note": "[U3A C4U U7A C24U A70U]", "yeast fitness": "≤ 0.5"}
{"variant": "GUACCGUUGGGGUAAUGGUAACGCGUCACCCUCCUAAGGACAAGACUGCGGGUUCGACUCCCGUACGGAACG", "note": "[U3A C11G U28A G41C G58C]", "yeast fitness": "≤ 0.5"}
{"variant": "GUACCGUUGGCGUAAUGGUAACGCGUCUCUCUCCUAAGGAGGAGACUGCGGGUUCGAGUCUCGUACGGAACG", "note": "[U3A C30U A42G C61U]", "yeast fitness": 0.602}
{"variant": "GUACCGUUGGAGUAAUGGUAACGCGUCUCCCUUCUAAGGAGAAGACUGCGGGUUCGAGUCCCGUACGGACCG", "note": "[U3A C11A C33U A70C]", "yeast fitness": "≤ 0.5"}
{"variant": "GUACGGUUGGUGUAAUGGUAACGAGUCUCUCUCCUAAGGAGAAGACUGCGGGUUCGAGUCCCGUACGGAGCG", "note": "[U3A C5G C11U C24A C30U A70G]", "yeast fitness": "≤ 0.5"}
{"variant": "GUACUGUUGGCGUAAUGGUAAGGCGUCUCCCUCGUAGGGAGAAGACUGCGGGUUCGAGUCCCGUGCGGAACG", "note": "[U3A C5U C22G C34G A37G A65G]", "yeast fitness": "≤ 0.5"}
{"variant": "GUACCGUUGGCGUAAUGGUAACGCGUCUCGCUCCUAAGGAGAAGACUGCGGGUUCGAGUCCCGUACGGAACG", "note": "[U3A C30G]", "yeast fitness": 0.598}
{"variant": "GUACCGUUGGCGUAAUGGUAACGCGUCUCACUCCUAAGGAGAAGACUGCGGGUUCGAGUCCCGUACGGAACG", "note": "[U3A C30A]", "yeast fitness": 0.834}
{"variant": "GUACCGUUGGUGUAAUGGUAACGCGUCUCCCUCCUAAGGAGAAGACUGCGGGUUGGAGUCCCGUCCGGAACG", "note": "[U3A C11U C55G A65C]", "yeast fitness": "≤ 0.5"}
{"variant": "GUACGGUUGGCGUGAUGGUAACGAGUCUCCCUCCUAAGGAGAAGACUGCGCCUUCGAGUCCCGUACGGAACG", "note": "[U3A C5G A14G C24A G51C G52C]", "yeast fitness": "≤ 0.5"}
{"variant": "GUACCGUUGGGGUAAUGGUAACGCGUCUCCGUCCUAAGGAGAAGACUGCGGGUUCGAGUCCCGUGCGGAACG", "note": "[U3A C11G C31G A65G]", "yeast fitness": "≤ 0.5"}
{"variant": "GUACCGUUGGCGUAAUGGUAAGGCGUGUCCCUCCUAAGGAGAAGACUGCGGGUUCGAGCCCUGUACGUAACG", "note": "[U3A C22G C27G U59C C62U G68U]", "yeast fitness": "≤ 0.5"}
{"variant": "GUACUGUUGGCGUAAUGGUAACGCGUCUCCGUCCUAAGGAGAAGACUGCGGGUUCGGGUCCCGUACGGAACG", "note": "[U3A C5U C31G A57G]", "yeast fitness": "≤ 0.5"}
{"variant": "GUACCGUUGGUGUAAUGGUGACGCGUCUCCCUCCUAAGGAGAAGACUGCGGGUUCGAGUCCCGUACGGAACG", "note": "[U3A C11U A20G]", "yeast fitness": 0.654}
{"variant": "GUAUCGUUGGCGAAAUGGUAACGCGUCUCCCUCCUAAGGAGAAGACUGCGAGUUCGAGUCCCGUACGGAACG", "note": "[U3A C4U U13A G51A]", "yeast fitness": "≤ 0.5"}
{"variant": "GUACGGUUGGCGGAAUGGUAACGCGUCUCCCUCCUAAGCAGAAGACUGCGGGUUCGAGUCCCGUACGGACCG", "note": "[U3A C5G U13G G39C A70C]", "yeast fitness": "≤ 0.5"}
{"variant": "GUACCGUUGGCGUAAUGGUAACGGGUCUCCCUGCUAAGGAGAAGACUGCGGGUUUGAGUCCCGUACGGAACG", "note": "[U3A C24G C33G C55U]", "yeast fitness": "≤ 0.5"}
{"variant": "GUACCGUUGGCGUAAUGGUAACGUGUCUCCCUCCUAAGGAGAAGACUGCGGGAUCGAGUCCCGUACGGAACG", "note": "[U3A C24U U53A]", "yeast fitness": 0.548}
